Converted amounts (≈) assume the structure as drawn.
Experiments:
Candida albicans [1] = assay: Antifungal activity against Candida albicans cgmcc2.2086 measured after 48 hrs in presence of CaCl by broth microdilution method; format: functional; details: cgmcc2.2086, 48 h
[2] = Conformational stability in 50% trifluoro-ethyl alcohol assessed as alpha-helical structural propensity by measuring absorption spectra at minimum dichroic band at 35 uM by CD spectra analysis; format: physicochemical
Procedure, shortened: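 CD spectra from 190 to 250 nm of peptide at 35 μM in 10 mM PBS, 30 mM SDS micelles or 50% TFE, recorded in a 1.0-mm quartz cell. Ellipticity was converted to mean residue ellipticity. Three independent scans, each averaged over more than 3 runs.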

Escherichia coli [3] = assay: Antibacterial activity against Escherichia coli ATCC 25922 measured after 18 to 24 hrs in presence of KCl; format: functional
Candida parapsilosis = assay: Antifungal activity against Candida parapsilosis cgmcc2.3989 measured after 48 hrs by broth microdilution method; format: functional; details: Lodderomyces parapsilosis, cgmcc2.3989, 48 h
Procedure, shortened: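 Modified CLSI M27-A2 microdilution. Yeast colonies were diluted in MOPS-buffered RPMI 1640 to a final (0.5–1) × 10^3 CFU mL−1 and mixed with an equal volume of peptide serially diluted in 0.2% BSA. After 48 h at 28 °C, MIC was read at A492 as the lowest concentration inhibiting 95% of growth. At least three independent experiments, each with three technical replicates.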

Staphylococcus aureus [4] = assay: Antibacterial activity against Staphylococcus aureus ATCC 29213 measured after 18 to 24 hrs in presence of KCl; format: functional
[5] = Antibacterial activity against Salmonella pullorum ATCC 7913 measured after 24 hrs; format: functional, Salmonella enterica subsp. enterica serovar Pullorum; details: Salmonella enterica, ATCC 7913, 24 h
Procedure, shortened: (§1)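 Broth microdilution adapted from NCCLS. Mid-log bacteria were diluted in MHB to a final (0.5–1) × 10^5 CFU mL−1. Peptides were serially diluted in 0.2% BSA and mixed with an equal volume of cells. After 24 h at 37 °C, MIC was read at A492 as the lowest concentration inhibiting 95% of growth. At least three independent experiments, each with three technical replicates.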

Escherichia coli [6] = assay: Antibacterial activity against Escherichia coli 078 measured after 24 hrs; format: functional; details: Escherichia coli, 078, 24 h; procedure, shortened: as §1
Salmonella typhimurium [7] = assay: Bactericidal activity against Salmonella typhimurium ATCC 14028 incubated for 24 hrs followed by replating on agar plate and measured after overnight incubation; format: functional, Salmonella enterica subsp. enterica serovar Typhimurium; details: Salmonella enterica, ATCC 14028, 24 h; read-out: MBC>99.9
Procedure, shortened: (§2)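 Mid-log bacteria diluted in MHB to (0.5–1) × 10^5 CFU/mL and mixed 1:1 with peptide serially diluted in 0.2% BSA. After 24 h at 37 °C, 50 μL of each mixture was plated on agar and incubated overnight. MBC taken as the lowest concentration killing >99.9% of cells. At least three independent experiments, each with three technical replicates.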

Staphylococcus aureus [8] = assay: Antibacterial activity against Staphylococcus aureus ATCC 29213 measured after 18 to 24 hrs in presence of NaCl; format: functional
Staphylococcus aureus [9] = assay: Antibacterial activity against Staphylococcus aureus ATCC 29213 measured after 18 to 24 hrs in presence of NH4Cl; format: functional
Procedure, shortened: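 MIC broth microdilution (MHB, 0.2% BSA peptide diluent, A492, 95% inhibition) run in the presence of physiological salts at final concentrations of 6 μM NH4Cl or 8 μM ZnCl2. Three independent assays, each with three technical replicates.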

Escherichia coli [10] = assay: Bactericidal activity against Escherichia coli 078 incubated for 24 hrs followed by replating on agar plate and measured after overnight incubation; format: functional; details: Escherichia coli, 078, 24 h; read-out: MBC>99.9
Procedure, shortened: (§3)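 After the 24 h, 37 °C MHB microdilution (0.5–1 × 10^5 CFU mL−1 inoculum, peptides diluted in 0.2% BSA), 50 μL from each well was plated on agar and incubated overnight. MBC was taken as the lowest concentration killing >99.9% of cells. Three or more independent experiments, each with triplicate technical replicates.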

Candida albicans [11] = assay: Antifungal activity against Candida albicans cgmcc2.2086 measured after 48 hrs in presence of NaCl by broth microdilution method; format: functional; details: cgmcc2.2086, 48 h
Staphylococcus aureus [12] = assay: Antibacterial activity against Staphylococcus aureus ATCC 29213 measured after 18 to 24 hrs in presence of FeCl3; format: functional
Escherichia coli [13] = assay: Bactericidal activity against Escherichia coli ATCC 25922 incubated for 24 hrs followed by replating on agar plate and measured after overnight incubation; format: functional; details: ATCC 25922, 24 h, read-out: MBC>99.9; procedure, shortened: as §3
Escherichia coli [14] = assay: Bactericidal activity against Escherichia coli K99 incubated for 24 hrs followed by replating on agar plate and measured after overnight incubation; format: functional; details: K99, 24 h, read-out: MBC>99.9; procedure, shortened: as §2
Escherichia coli [15] = assay: Antibacterial activity against Escherichia coli ATCC 25922 measured after 18 to 24 hrs in presence of CaCl2; format: functional
Escherichia coli [16] = assay: Antibacterial activity against Escherichia coli ATCC 25922 measured after 18 to 24 hrs in presence of FeCl3; format: functional
Salmonella typhimurium [17] = assay: Bactericidal activity against Salmonella typhimurium C7731 incubated for 24 hrs followed by replating on agar plate and measured after overnight incubation; format: functional, Salmonella enterica subsp. enterica serovar Typhimurium; details: Salmonella enterica, C7731, 24 h; read-out: MBC>99.9; procedure, shortened: as §2
Candida tropicalis = assay: Fungicidal activity against Candida tropicalis cgmcc2.1975 incubated for 48 hrs followed by replating on YM agar plate and measured after 48 hrs; format: functional
Procedure, shortened: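 Yeast diluted in MOPS-buffered RPMI 1640 to (0.5–1) × 10^3 CFU/mL (CLSI M27-A2, modified) and mixed 1:1 with peptide serially diluted in 0.2% BSA. After 48 h at 28 °C, 50 μL per well was plated on YM agar and incubated 48 h at 28 °C. MFC taken as the lowest concentration killing ≥99.9% of cells. Three or more independent experiments, triplicate wells.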

[18] = Therapeutic index, ratio of MHC10 for hemolytic activity in human RBC to MIC95 against Candida tropicalis cgmcc2.1975; format: toxicity; details: human red blood cells (erythrocytes), read-out: TI
Procedure, shortened: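 Therapeutic index = MHC divided by MIC. MHC is the lowest concentration giving >10% lysis of human RBC (1 h, 37 °C, 1-128 µM, A576). MIC is 95% growth inhibition by broth microdilution: bacteria in MHB 24 h at 37 °C; Candida in MOPS-buffered RPMI 1640 at (0.5–1) × 10^3 CFU mL−1, 48 h at 28 °C.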

Erythrocyte = assay: Hemolytic activity in human RBC measured after 1 hr; format: ADME, cell-based
Procedure, shortened: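 Fresh healthy-donor human erythrocytes at ~1% (v/v) in PBS pH 7.4, mixed 1:1 with peptide (1–128 µM), 1 h at 37 °C. After centrifugation at 1000×g, supernatant hemoglobin read at 576 nm. Untreated cells set 0% and 0.1% Triton X-100 set 100%. MHC defined as the concentration giving >10% hemolysis. Three or more independent experiments, triplicates.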

Staphylococcus aureus [19] = assay: Antibacterial activity against methicillin-resistant Staphylococcus aureus ATCC 43300 measured after 24 hrs; format: functional; details: ATCC 43300, 24 h
Procedure, shortened: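 Broth microdilution modified from NCCLS. Mid-log bacteria at (0.5–1) × 10^5 CFU mL−1 in MHB, mixed with peptides serially diluted in 0.2% BSA. Incubated 24 h at 37 °C, read at A492. MIC taken as lowest concentration giving 95% growth inhibition. At least three independent experiments, each with three technical replicates.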

Row | Molecule | MIC95 (Candida albicans [1]) [µM] | MIC95 (Escherichia coli [3]) [µM] | MIC95 (Candida parapsilosis) [µM] | MIC95 (Staphylococcus aureus [4]) [µM] | MIC95 [5] [µM] | MIC95 (Escherichia coli [6]) [µM] | MBC (Salmonella typhimurium [7]) [µM] | MIC95 (Staphylococcus aureus [8]) [µM] | MIC95 (Staphylococcus aureus [9]) [µM] | MBC (Escherichia coli [10]) [µM] | MIC95 (Candida albicans [11]) [µM] | MIC95 (Staphylococcus aureus [12]) [µM] | MBC (Escherichia coli [13]) [µM] | MBC (Escherichia coli [14]) [µM] | MIC95 (Escherichia coli [15]) [µM] | MIC95 (Escherichia coli [16]) [µM] | MBC (Salmonella typhimurium [17]) [µM] | selectivity ratio [18] | MHC10 (Erythrocyte) [µM] | MIC95 (Staphylococcus aureus [19]) [µM] | other results
1 | H-AARIILRFRFR-NH2 | 64 | 16 | 4 | 2 | 4 | 4 | 8 | 32 | 2 | 8 | 32 | 4 | 8 | 4 | 32 | 16 | 8 | 50.8 | > 128 | 2 | Activity [2]: 208 to 222 nm; MFC<=99.9 (Candida tropicalis): 4 µM
2 | H-AARIILRRRFR-NH2 | > 128 | 64 | 64 | 32 | 16 | 16 | 64 | 128 | 16 | 32 | > 128 | 16 | 16 | 16 | 128 | 32 | 16 | 3.17 | > 128 | 16 | Activity [2]: 208 to 222 nm; MFC<=99.9 (Candida tropicalis): 128 µM
3 | H-AARIILRIRFR-NH2 | 64 | 2 | 4 | 2 | 2 | 2 | 4 | 8 | 2 | 4 | 32 | 2 | 4 | 4 | 32 | 4 | 8 | 25.4 | 128 | 2 | Activity [2]: 208 to 222 nm; MFC<=99.9 (Candida tropicalis): 4 µM
4 | H-AARIILRLRFR-NH2 | 32 | 8 | 4 | 2 | 4 | 4 | 8 | 16 | 2 | 8 | 32 | 4 | 8 | 4 | 32 | 8 | 8 | 50.8 | > 128 | 2 | Activity [2]: 208 to 222 nm; MFC<=99.9 (Candida tropicalis): 4 µM
5 | H-AARIILRYRFR-NH2 | 128 | 32 | 64 | 8 | 4 | 4 | 16 | > 128 | 4 | 4 | 128 | 4 | 16 | 8 | > 128 | 16 | 8 | 8 | > 128 | 4 | Activity [2]: 208 to 222 nm; MFC<=99.9 (Candida tropicalis): 32 µM
6 | H-AARIILRARFR-NH2 | 64 | 8 | 16 | 8 | 4 | 4 | 4 | > 128 | 4 | 4 | 64 | 4 | 4 | 4 | 32 | 4 | 8 | 25.4 | > 128 | 2 | Activity [2]: 208 to 222 nm; MFC<=99.9 (Candida tropicalis): 4 µM
7 | CC[C@H](C)[C@H](NC(=O)CN)C(=O)NCC(=O)N[C@@H](C)C(=O)N[C@H](C(=O)N[C@@H](CC(C)C)C(=O)N[C@@H](CCCCN)C(=O)N[C@H](C(=O)N[C@@H](CC(C)C)C(=O)N[C@H](C(=O)N[C@H](C(=O)NCC(=O)N[C@@H](CC(C)C)C(=O)N1CCC[C@H]1C(=O)N[C@@H](C)C(=O)N[C@@H](CC(C)C)C(=O)N[C@H](C(=O)N[C@@H](CO)C(=O)N[C@@H](Cc1c[nH]c2ccccc12)C(=O)N[C@H](C(=O)N[C@@H](CCCCN)C(=O)N[C@@H](CCCNC(=N)N)C(=O)N[C@@H](CCCCN)C(=O)N[C@@H](CCCNC(=N)N)C(=O)N[C@@H](CCC(N)=O)C(=O)N[C@@H](CCC(N)=O)C(N)=O)[C@@H](C)CC)[C@@H](C)CC)[C@@H](C)O)[C@@H](C)O)C(C)C)C(C)C [MELITTIN] | 8 | 2 | 2 (≈ 5.69 µg/mL) | 4 | 2 (≈ 5.69 µg/mL) | 2 (≈ 5.69 µg/mL) | 2 (≈ 5.69 µg/mL) | 8 | 4 | 2 (≈ 5.69 µg/mL) | 8 | 4 | 4 (≈ 11.4 µg/mL) | 2 (≈ 5.69 µg/mL) | 8 | 2 | 4 (≈ 11.4 µg/mL) | 0.32 | 1 | 1 (≈ 2.85 µg/mL) | MFC<=99.9 (Candida tropicalis): 4 µM (≈ 11.4 µg/mL)
8 | H-AARIILRPRFR-NH2 | > 128 | 16 | > 128 | > 128 | 16 | 8 | 32 | > 128 | > 128 | 16 | > 128 | > 128 | 32 | 32 | 128 | 16 | 32 | 2 | > 128 | > 128 | Stability [2]: Unstable

— ChEMBL document CHEMBL4350958, “Rational Design of Short Peptide Variants by Using Kunitzin-RE, an Amphibian-Derived Bioactivity Peptide, for Acquired Potent Broad-Spectrum Antimicrobial and Improved Therapeutic Potential of Commensalism Coinfection of Pathogens” (J Med Chem, 2019)
